Data reported in ChEMBL document CHEMBL2331548, “Identification of N-acyl 4-(3-pyridonyl)phenylalanine derivatives and their orally active prodrug esters as dual acting α4β1 and α4β7 receptor antagonists” (Bioorg Med Chem Lett, 2013).
pIC50: −log10 of the molar value.

Target: Integrin alpha-4/beta-7 (Homo sapiens) (UniProt P13612+P26010)
Test: Inhibition of human MAdCAM1 binding to integrin alpha4beta7 receptor in human RPMI 8866 cells labeled with Calcein AM relative to RO0270608
Type: cell-based
Procedure, shortened: (§1)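 Serially diluted compound tested for blocking adhesion of Calcein AM-labelled cells to recombinant human counter-ligand: RAMOS cells on VCAM-1 (α4β1) and RPMI 8866 cells on MAdCAM-1 (α4β7). Cells activated beforehand in Mn2+-containing binding buffer for maximal activation. IC50 taken from fluorescence; RO0270608 run on every plate, and relative potency expressed as fold versus this control because cell activity drifted with passage.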

| SMILES | Ratio IC50 |
| --- | --- |
| Cc1cccc(Cl)c1C(=O)N[C@@H](Cc1ccc(-c2c(C)ccn(C)c2=O)cc1)C(=O)O | 0.68 |
| Cc1cccc(Cl)c1C(=O)N[C@@H](Cc1ccc(-c2cccn(C)c2=O)cc1)C(=O)O | 0.46 |
| CCc1cccc(C)c1C(=O)N[C@@H](Cc1ccc(-c2c(C(F)(F)F)cc(C)n(C)c2=O)cc1)C(=O)O | 0.7 |
| Cc1ccn(C)c(=O)c1-c1ccc(C[C@H](NC(=O)c2c(Cl)cccc2Cl)C(=O)O)cc1 | 1.6 |
| Cc1cccc(Cl)c1C(=O)N[C@@H](Cc1ccc(-c2c(C)cc(C(F)(F)F)n(C)c2=O)cc1)C(=O)O | 2.6 |
| Cc1cc(C(F)(F)F)n(C)c(=O)c1-c1ccc(C[C@H](NC(=O)c2c(Cl)cccc2Cl)C(=O)O)cc1 | 2.2 |
| CCn1c(C)cc(C(F)(F)F)c(-c2ccc(C[C@H](NC(=O)c3c(Cl)cccc3Cl)C(=O)O)cc2)c1=O | 1.9 |
| Cc1cc(C(F)(F)F)c(-c2ccc(C[C@H](NC(=O)c3c(Cl)cccc3Cl)C(=O)O)cc2)c(=O)n1Cc1ccccc1 | 0.96 |

Results, then the compound that gave them:

| Ratio IC50 | SMILES |
| --- | --- |
| 0.23 | Cc1cccc(C(C)C)c1C(=O)N[C@@H](Cc1ccc(-c2c(C(F)(F)F)cc(C)n(C)c2=O)cc1)C(=O)O |
| 0.34 | Cc1cc(C(F)(F)F)c(-c2ccc(C[C@H](NC(=O)c3c(Cl)cccc3Cl)C(=O)O)cc2)c(=O)n1CC1CC1 |
| 0.54 | COCCC1(C(=O)N[C@@H](Cc2ccc(-c3c(C(F)(F)F)cc(C)n(C)c3=O)cc2)C(=O)O)CCCC1 |

Target: T1, Integrin alpha-4/beta-1 (Homo sapiens, UniProt P05556+P13612)
T1 sequence (P05556 whole entry, one chain of several): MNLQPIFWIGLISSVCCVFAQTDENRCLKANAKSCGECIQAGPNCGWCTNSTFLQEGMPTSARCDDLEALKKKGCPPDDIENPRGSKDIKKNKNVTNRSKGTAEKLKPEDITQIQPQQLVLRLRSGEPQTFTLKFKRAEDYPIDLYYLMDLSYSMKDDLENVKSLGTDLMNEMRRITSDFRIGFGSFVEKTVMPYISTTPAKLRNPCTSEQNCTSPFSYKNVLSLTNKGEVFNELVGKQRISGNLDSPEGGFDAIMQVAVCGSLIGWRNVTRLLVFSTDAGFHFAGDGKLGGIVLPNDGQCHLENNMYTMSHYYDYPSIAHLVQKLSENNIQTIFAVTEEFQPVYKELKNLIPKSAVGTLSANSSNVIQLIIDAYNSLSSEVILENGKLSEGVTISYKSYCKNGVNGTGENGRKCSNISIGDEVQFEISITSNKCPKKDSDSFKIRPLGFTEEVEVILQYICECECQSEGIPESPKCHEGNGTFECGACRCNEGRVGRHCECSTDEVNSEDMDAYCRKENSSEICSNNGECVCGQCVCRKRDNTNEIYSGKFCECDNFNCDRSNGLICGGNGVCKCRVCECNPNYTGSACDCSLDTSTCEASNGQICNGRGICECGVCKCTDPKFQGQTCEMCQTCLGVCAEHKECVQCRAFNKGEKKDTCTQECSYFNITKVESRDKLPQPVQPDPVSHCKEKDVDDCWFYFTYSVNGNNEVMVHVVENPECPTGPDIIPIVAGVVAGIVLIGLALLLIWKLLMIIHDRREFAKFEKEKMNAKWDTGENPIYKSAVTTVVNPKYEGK
Test: Inhibition of human VCAM1 binding to integrin alpha4beta1 receptor in human Ramos cells labeled with Calcein AM relative to RO0270608
Type: cell-based
Procedure, shortened: as §1

| SMILES | Ratio IC50 |
| --- | --- |
| Cc1cccc(Cl)c1C(=O)N[C@@H](Cc1ccc(-c2c(C)ccn(C)c2=O)cc1)C(=O)O | 0.23 |
| Cc1cccc(Cl)c1C(=O)N[C@@H](Cc1ccc(-c2cccn(C)c2=O)cc1)C(=O)O | 0.03 |
| CCc1cccc(C)c1C(=O)N[C@@H](Cc1ccc(-c2c(C(F)(F)F)cc(C)n(C)c2=O)cc1)C(=O)O | 0.41 |
| Cc1ccn(C)c(=O)c1-c1ccc(C[C@H](NC(=O)c2c(Cl)cccc2Cl)C(=O)O)cc1 | 0.37 |
| Cc1cccc(Cl)c1C(=O)N[C@@H](Cc1ccc(-c2c(C)cc(C(F)(F)F)n(C)c2=O)cc1)C(=O)O | 0.06 |
| Cc1cc(C(F)(F)F)n(C)c(=O)c1-c1ccc(C[C@H](NC(=O)c2c(Cl)cccc2Cl)C(=O)O)cc1 | 0.11 |
| CCn1c(C)cc(C(F)(F)F)c(-c2ccc(C[C@H](NC(=O)c3c(Cl)cccc3Cl)C(=O)O)cc2)c1=O | 0.4 |
| Cc1cc(C(F)(F)F)c(-c2ccc(C[C@H](NC(=O)c3c(Cl)cccc3Cl)C(=O)O)cc2)c(=O)n1Cc1ccccc1 | 0.12 |

Further lines, results first:

| Ratio IC50 | SMILES |
| --- | --- |
| 0.36 | Cc1cccc(C(C)C)c1C(=O)N[C@@H](Cc1ccc(-c2c(C(F)(F)F)cc(C)n(C)c2=O)cc1)C(=O)O |
| 0.03 | Cc1cc(C(F)(F)F)c(-c2ccc(C[C@H](NC(=O)c3c(Cl)cccc3Cl)C(=O)O)cc2)c(=O)n1CC1CC1 |
| 0.75 | COCCC1(C(=O)N[C@@H](Cc2ccc(-c3c(C(F)(F)F)cc(C)n(C)c3=O)cc2)C(=O)O)CCCC1 |

Target: T2, Integrin alpha-4/beta-7 (Homo sapiens, UniProt P13612+P26010)
T2 sequence (P13612 whole entry): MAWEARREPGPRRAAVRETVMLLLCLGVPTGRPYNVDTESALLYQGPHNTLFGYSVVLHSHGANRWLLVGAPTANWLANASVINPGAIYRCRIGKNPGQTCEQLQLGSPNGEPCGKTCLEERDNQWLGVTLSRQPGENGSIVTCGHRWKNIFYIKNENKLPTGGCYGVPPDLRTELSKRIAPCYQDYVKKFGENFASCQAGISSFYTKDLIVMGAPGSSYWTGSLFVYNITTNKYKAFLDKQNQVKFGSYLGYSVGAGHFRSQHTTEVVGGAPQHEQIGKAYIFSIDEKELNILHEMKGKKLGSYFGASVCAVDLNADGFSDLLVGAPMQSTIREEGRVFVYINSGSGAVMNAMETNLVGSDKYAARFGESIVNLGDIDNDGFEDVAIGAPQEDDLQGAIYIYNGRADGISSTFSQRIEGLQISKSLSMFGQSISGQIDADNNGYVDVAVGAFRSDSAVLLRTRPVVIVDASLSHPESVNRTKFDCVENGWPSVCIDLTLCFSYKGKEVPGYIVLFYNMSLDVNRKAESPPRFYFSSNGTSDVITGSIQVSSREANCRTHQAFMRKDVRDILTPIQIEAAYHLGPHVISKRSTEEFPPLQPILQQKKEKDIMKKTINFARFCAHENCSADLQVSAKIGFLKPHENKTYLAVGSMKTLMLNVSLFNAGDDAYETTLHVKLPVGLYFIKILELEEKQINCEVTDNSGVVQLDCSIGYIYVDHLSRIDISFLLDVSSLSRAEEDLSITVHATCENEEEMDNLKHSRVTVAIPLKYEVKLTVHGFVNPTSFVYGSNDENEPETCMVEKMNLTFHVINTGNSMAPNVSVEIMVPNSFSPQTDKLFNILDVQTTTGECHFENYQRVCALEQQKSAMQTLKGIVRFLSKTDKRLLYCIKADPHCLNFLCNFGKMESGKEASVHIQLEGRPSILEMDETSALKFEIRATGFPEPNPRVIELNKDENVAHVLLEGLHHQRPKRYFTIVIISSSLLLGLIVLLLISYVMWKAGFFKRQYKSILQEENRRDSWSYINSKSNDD
T2 sequence (P26010 whole entry): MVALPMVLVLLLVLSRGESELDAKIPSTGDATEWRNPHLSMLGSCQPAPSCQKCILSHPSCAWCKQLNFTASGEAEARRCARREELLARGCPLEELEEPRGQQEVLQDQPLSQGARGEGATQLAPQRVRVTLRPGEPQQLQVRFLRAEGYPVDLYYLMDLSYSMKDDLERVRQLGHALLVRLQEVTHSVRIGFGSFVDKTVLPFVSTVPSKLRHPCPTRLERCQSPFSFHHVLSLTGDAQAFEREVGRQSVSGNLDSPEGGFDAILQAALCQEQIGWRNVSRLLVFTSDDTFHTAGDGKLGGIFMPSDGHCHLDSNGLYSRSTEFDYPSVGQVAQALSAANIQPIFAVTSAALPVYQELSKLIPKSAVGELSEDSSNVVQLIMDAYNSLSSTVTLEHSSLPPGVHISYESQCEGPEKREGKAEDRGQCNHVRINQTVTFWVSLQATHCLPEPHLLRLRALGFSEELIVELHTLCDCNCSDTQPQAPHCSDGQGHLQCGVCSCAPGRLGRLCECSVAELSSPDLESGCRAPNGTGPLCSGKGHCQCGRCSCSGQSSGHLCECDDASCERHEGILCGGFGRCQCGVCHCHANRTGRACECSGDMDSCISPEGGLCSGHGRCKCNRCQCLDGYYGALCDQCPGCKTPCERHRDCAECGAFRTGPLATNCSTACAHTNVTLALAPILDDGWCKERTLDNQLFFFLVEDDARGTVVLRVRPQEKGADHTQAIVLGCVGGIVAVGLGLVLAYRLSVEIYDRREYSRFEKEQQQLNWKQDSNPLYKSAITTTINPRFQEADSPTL
Test: Inhibition of human MAdCAM1 binding to integrin alpha4beta7 receptor in human RPMI 8866 cells labeled with Calcein AM
Type: cell-based
Procedure, shortened: as §1

| SMILES | pIC50 |
| --- | --- |
| Cc1cccc(Cl)c1C(=O)N[C@@H](Cc1ccc(-c2c(C)ccn(C)c2=O)cc1)C(=O)O | 6.44 |
| Cc1cccc(Cl)c1C(=O)N[C@@H](Cc1ccc(-c2cccn(C)c2=O)cc1)C(=O)O | 6.16 |
| CCc1cccc(C)c1C(=O)N[C@@H](Cc1ccc(-c2c(C(F)(F)F)cc(C)n(C)c2=O)cc1)C(=O)O | 6.12 |
| Cc1ccn(C)c(=O)c1-c1ccc(C[C@H](NC(=O)c2c(Cl)cccc2Cl)C(=O)O)cc1 | 6.75 |
| Cc1cccc(Cl)c1C(=O)N[C@@H](Cc1ccc(-c2c(C)cc(C(F)(F)F)n(C)c2=O)cc1)C(=O)O | 6.80 |
| Cc1cc(C(F)(F)F)n(C)c(=O)c1-c1ccc(C[C@H](NC(=O)c2c(Cl)cccc2Cl)C(=O)O)cc1 | 6.90 |
| CCn1c(C)cc(C(F)(F)F)c(-c2ccc(C[C@H](NC(=O)c3c(Cl)cccc3Cl)C(=O)O)cc2)c1=O | 7.21 |
| Cc1cc(C(F)(F)F)c(-c2ccc(C[C@H](NC(=O)c3c(Cl)cccc3Cl)C(=O)O)cc2)c(=O)n1Cc1ccccc1 | 6.22 |

Now from value to compound:

| pIC50 | SMILES |
| --- | --- |
| 7.37 | Cc1cccc(Cl)c1C(=O)N[C@@H](Cc1ccc(NC(=O)c2c(Cl)cccc2Cl)cc1)C(=O)O |
| 5.89 | Cc1cccc(C(C)C)c1C(=O)N[C@@H](Cc1ccc(-c2c(C(F)(F)F)cc(C)n(C)c2=O)cc1)C(=O)O |
| 5.91 | Cc1cc(C(F)(F)F)c(-c2ccc(C[C@H](NC(=O)c3c(Cl)cccc3Cl)C(=O)O)cc2)c(=O)n1CC1CC1 |
| 6.17 | COCCC1(C(=O)N[C@@H](Cc2ccc(-c3c(C(F)(F)F)cc(C)n(C)c3=O)cc2)C(=O)O)CCCC1 |

Target: T1, Integrin alpha-4/beta-1
Test: Inhibition of human VCAM1 binding to integrin alpha4beta1 receptor in human Ramos cells labeled with Calcein AM
Type: cell-based
Procedure, shortened: as §1

| SMILES | pIC50 |
| --- | --- |
| Cc1cccc(Cl)c1C(=O)N[C@@H](Cc1ccc(-c2c(C)ccn(C)c2=O)cc1)C(=O)O | 6.65 |
| Cc1cccc(Cl)c1C(=O)N[C@@H](Cc1ccc(-c2cccn(C)c2=O)cc1)C(=O)O | 6.24 |
| CCc1cccc(C)c1C(=O)N[C@@H](Cc1ccc(-c2c(C(F)(F)F)cc(C)n(C)c2=O)cc1)C(=O)O | 6.65 |
| COc1ccc(Br)c(C(=O)N[C@@H](Cc2ccc(-c3cccn(C)c3=O)cc2)C(=O)O)c1 | 6.38 |
| Cc1ccn(C)c(=O)c1-c1ccc(C[C@H](NC(=O)c2c(Cl)cccc2Cl)C(=O)O)cc1 | 7.05 |
| Cc1cccc(Cl)c1C(=O)N[C@@H](Cc1ccc(-c2c(C)cc(C(F)(F)F)n(C)c2=O)cc1)C(=O)O | 6.57 |
| Cc1cc(C(F)(F)F)n(C)c(=O)c1-c1ccc(C[C@H](NC(=O)c2c(Cl)cccc2Cl)C(=O)O)cc1 | 6.57 |
| CCn1c(C)cc(C(F)(F)F)c(-c2ccc(C[C@H](NC(=O)c3c(Cl)cccc3Cl)C(=O)O)cc2)c1=O | 6.95 |
| Cc1cc(C(F)(F)F)c(-c2ccc(C[C@H](NC(=O)c3c(Cl)cccc3Cl)C(=O)O)cc2)c(=O)n1Cc1ccccc1 | 6.25 |

The next lines start with the values.

| pIC50 | SMILES |
| --- | --- |
| 8.00 | Cc1cccc(Cl)c1C(=O)N[C@@H](Cc1ccc(NC(=O)c2c(Cl)cccc2Cl)cc1)C(=O)O |
| 6.44 | Cc1cccc(C(C)C)c1C(=O)N[C@@H](Cc1ccc(-c2c(C(F)(F)F)cc(C)n(C)c2=O)cc1)C(=O)O |
| 6.33 | Cc1cc(C(F)(F)F)c(-c2ccc(C[C@H](NC(=O)c3c(Cl)cccc3Cl)C(=O)O)cc2)c(=O)n1CC1CC1 |
| 6.85 | COCCC1(C(=O)N[C@@H](Cc2ccc(-c3c(C(F)(F)F)cc(C)n(C)c3=O)cc2)C(=O)O)CCCC1 |
